We go through 23 molecules from ChEMBL document CHEMBL3797175, “Discovery of 6-(difluoro(6-(4-fluorophenyl)-[1,2,4]triazolo[4,3-b][1,2,4]triazin-3-yl)methyl)quinoline as a highly potent and selective c-Met inhibitor” (Eur J Med Chem, 2016).

Series [1] can be described thus: Antitumor activity against human EBC1 cells xenografted in athymic nude mouse assessed as tumor growth inhibition at 25 mg/kg, po bid for 21 days measured twice a week during compound dosing relative to control. The format is functional. The note with it: EBC-1, po, 504 h, read-out: TGI. An outline of the steps:
(§1)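 Nude mice bearing s.c. tumours. Cells were first grown s.c. to 700–800 mm³, then 1.5 mm³ fragments were transplanted s.c. into the right flank. Mice were randomised at 100–200 mm³ (n=6 treated, n=12 vehicle) and dosed orally twice daily for 21 days. Caliper measurement twice weekly; TV = length×width²/2. TGI taken on the final day versus vehicle; Student's t test.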
(In general: In xenograft studies the graft and the host belong to different species.)

Series [2] is described as follows: Tmax in Sprague-Dawley rat at 10 mg/kg, po administered as single dose. Type of series: ADME, organism-based. The settings on record: in vivo. An outline of the steps:
(§2)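 Male Sprague-Dawley rats (n=3), single dose. IV 2 mg/kg in 1% DMA/9% Cremophor/90% saline; PO 10 mg/kg in 0.5% CMC-Na. For one compound, IV 10 mg/kg in DMSO/Tween 80/PEG40 and PO 10 mg/kg in 10% DMSO/5% Tween 80/85% saline.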

The nature of series [3]: Cmax in Sprague-Dawley rat at 10 mg/kg, po administered as single dose. The format is ADME, organism-based. Details: dose 10 mg/kg, route oral. The note with it: in vivo. The gist of the method:
(§3)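 Male Sprague Dawley rats (n=3), single dose. iv 2 mg/kg in 1% DMA/9% Cremophor/90% saline. po 10 mg/kg in 0.5% CMC-Na. Where iv was 10 mg/kg: 10% DMSO/10% Tween 80/80% (40% PEG40); po in that case in 10% DMSO/5% Tween 80/85% saline.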

Series [4] can be described thus: AUC (0 to infinity) in Sprague-Dawley rat at 10 mg/kg, po administered as single dose. The format is ADME, organism-based. Details: dose 10 mg/kg, route oral, time infinity. The settings on record: in vivo.
Series [5] in a line: Oral bioavailability in Sprague-Dawley rat at 10 mg/kg administered as single dose. Type of series: ADME, organism-based. The note with it: in vivo. An outline of the steps: as §2
A further series has as its system Mus musculus. Briefly: Toxicity in athymic nude mouse xenografted with human EBC1 cells assessed as body weight loss at 25 mg/kg, po bid for 21 days measured twice a week during compound dosing. The format is organism-based. The note with it: in vivo, 504 h. An outline of the steps:
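Nude mice carrying s.c. EBC-1 tumor fragments, randomized at 100–200 mm³ (n=6 treated, n=12 vehicle). Dosed orally twice daily for 21 days. Body weight and caliper tumor volume measured twice weekly.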

The nature of series [6]: Half life in Sprague-Dawley rat at 2 mg/kg, iv administered as single dose. Type of series: ADME, organism-based. The settings on record: in vivo. An outline of the steps: as §3
A short description of series [7]: Antitumor activity against human EBC1 cells xenografted in athymic nude mouse assessed as tumor growth inhibition at 12.5 mg/kg, po bid for 21 days measured twice a week during compound dosing relative to control. Type of series: functional. The settings on record: EBC-1, po, 504 h, read-out: TGI. An outline of the steps: as §1
A short description of series [8]: Clearance in Sprague-Dawley rat at 2 mg/kg, iv administered as single dose. The format is ADME, organism-based. The note with it: in vivo. An outline of the steps: as §3
The nature of series [9]: Volume of distribution at steady state in Sprague-Dawley rat at 2 mg/kg, iv administered as single dose. The settings on record: in vivo, read-out: Vdss. The format is ADME, organism-based. An outline of the steps:
as §2

The target of series [10] is T1, TPR/MET fusion protein (Mus musculus) (UniProt P16056+F6ZDS4). Briefly: Inhibition of TPR-MET in mouse […] cells assessed as inhibition of cell proliferation at 1 uM after 72 hrs by SRB or MTT assay relative to control. The format is cell-based. The gist of the method: (§4)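 Cells seeded, exposed next day to a range of concentrations for 72 h. Growth read by sulforhodamine B or MTT. IC50 from four-parameter concentration-response fit. Each concentration tested at least in triplicate, with at least 2 experiments.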
T1 sequence (F6ZDS4 whole entry partner, the tested form may be a part): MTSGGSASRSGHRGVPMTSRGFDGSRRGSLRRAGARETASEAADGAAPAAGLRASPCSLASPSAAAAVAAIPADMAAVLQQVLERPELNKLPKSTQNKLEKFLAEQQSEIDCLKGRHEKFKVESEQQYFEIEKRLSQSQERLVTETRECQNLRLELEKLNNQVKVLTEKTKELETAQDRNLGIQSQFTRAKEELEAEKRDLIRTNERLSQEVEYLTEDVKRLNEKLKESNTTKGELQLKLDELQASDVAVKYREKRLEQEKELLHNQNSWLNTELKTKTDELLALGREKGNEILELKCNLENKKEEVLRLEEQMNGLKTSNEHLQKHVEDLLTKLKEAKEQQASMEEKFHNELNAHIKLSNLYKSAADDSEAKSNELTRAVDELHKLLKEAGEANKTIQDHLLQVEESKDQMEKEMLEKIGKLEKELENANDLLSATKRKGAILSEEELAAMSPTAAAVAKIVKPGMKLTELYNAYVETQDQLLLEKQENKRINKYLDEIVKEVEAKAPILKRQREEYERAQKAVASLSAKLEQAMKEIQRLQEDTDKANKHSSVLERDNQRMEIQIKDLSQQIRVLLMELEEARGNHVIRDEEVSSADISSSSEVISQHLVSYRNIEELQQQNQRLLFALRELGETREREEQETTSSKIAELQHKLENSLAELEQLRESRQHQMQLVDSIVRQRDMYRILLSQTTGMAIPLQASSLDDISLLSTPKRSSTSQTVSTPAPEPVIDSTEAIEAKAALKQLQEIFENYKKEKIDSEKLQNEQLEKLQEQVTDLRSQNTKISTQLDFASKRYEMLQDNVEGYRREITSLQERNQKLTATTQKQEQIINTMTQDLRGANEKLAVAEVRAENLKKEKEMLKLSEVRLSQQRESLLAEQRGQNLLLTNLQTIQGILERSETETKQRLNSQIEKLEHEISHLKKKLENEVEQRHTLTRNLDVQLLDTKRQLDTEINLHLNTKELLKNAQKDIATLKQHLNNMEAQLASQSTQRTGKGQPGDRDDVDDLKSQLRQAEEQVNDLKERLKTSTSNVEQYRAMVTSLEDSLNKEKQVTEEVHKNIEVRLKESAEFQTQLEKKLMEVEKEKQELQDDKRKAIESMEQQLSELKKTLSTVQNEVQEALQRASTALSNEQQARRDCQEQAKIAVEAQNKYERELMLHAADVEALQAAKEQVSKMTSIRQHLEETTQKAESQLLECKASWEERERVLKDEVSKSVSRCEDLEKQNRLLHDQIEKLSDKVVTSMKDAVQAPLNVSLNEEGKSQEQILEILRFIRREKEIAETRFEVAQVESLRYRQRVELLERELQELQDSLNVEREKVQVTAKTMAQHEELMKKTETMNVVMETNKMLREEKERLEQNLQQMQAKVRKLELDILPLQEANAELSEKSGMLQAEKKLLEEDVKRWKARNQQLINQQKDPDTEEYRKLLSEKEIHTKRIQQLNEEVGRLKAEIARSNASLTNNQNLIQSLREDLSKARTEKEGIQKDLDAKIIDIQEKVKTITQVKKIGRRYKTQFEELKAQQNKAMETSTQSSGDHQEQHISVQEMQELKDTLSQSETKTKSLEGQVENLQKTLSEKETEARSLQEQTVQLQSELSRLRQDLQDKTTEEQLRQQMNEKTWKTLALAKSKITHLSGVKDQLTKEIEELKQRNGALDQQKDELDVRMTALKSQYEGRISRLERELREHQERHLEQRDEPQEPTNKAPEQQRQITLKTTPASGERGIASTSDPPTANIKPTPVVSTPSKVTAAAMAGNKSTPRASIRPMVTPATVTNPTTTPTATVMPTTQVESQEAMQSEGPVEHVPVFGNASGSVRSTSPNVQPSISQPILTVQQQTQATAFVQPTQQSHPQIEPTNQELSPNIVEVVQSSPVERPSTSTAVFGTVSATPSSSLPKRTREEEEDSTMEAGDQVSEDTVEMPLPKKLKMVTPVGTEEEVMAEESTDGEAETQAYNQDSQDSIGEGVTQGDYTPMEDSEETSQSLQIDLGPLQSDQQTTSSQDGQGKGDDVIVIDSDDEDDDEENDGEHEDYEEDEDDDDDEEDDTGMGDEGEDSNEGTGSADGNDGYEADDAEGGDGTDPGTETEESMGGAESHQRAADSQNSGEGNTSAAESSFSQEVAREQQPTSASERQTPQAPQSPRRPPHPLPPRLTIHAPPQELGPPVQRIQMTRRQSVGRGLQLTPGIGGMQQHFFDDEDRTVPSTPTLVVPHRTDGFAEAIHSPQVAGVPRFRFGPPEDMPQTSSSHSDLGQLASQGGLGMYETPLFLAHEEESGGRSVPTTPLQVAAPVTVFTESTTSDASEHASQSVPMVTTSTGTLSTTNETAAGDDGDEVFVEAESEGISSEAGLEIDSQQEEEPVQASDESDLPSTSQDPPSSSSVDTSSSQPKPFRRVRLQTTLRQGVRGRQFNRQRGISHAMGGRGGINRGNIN
T1 sequence (P16056 25-1379 limits assumed): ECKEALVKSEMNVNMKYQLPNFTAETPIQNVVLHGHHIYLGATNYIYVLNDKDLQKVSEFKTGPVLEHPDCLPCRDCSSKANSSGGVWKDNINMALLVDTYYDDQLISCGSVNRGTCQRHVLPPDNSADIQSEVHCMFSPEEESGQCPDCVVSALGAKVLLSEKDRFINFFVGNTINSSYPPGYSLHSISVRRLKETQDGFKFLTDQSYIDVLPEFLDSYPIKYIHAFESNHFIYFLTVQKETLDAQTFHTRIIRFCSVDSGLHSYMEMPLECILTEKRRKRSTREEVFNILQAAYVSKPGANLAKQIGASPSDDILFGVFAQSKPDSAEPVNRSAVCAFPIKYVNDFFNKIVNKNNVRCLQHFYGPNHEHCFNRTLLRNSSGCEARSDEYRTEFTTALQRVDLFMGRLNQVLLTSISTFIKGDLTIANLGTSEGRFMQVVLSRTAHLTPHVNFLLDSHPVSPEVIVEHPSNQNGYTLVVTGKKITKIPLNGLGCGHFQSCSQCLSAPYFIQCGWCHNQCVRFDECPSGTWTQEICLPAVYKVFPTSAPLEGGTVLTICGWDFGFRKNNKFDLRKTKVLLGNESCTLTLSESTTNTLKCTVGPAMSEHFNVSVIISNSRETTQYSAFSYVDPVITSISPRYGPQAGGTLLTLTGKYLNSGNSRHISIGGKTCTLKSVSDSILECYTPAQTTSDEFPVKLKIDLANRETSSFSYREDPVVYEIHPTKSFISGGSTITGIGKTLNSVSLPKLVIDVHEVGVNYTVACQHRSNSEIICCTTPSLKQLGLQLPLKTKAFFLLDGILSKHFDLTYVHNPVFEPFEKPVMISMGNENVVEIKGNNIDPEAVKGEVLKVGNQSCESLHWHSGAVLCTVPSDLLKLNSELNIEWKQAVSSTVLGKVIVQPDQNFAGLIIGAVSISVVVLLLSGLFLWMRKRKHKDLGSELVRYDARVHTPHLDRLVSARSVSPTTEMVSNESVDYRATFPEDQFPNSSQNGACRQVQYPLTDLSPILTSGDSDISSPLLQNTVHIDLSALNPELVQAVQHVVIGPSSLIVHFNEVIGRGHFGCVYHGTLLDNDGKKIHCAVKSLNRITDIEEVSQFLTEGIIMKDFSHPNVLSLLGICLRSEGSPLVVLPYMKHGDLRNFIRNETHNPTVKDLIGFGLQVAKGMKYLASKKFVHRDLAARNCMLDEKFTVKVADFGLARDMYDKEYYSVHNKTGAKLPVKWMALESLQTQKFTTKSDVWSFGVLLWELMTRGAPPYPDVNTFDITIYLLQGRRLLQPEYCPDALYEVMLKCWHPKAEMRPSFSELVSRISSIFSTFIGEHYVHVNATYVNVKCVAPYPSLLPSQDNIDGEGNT
Background: Formazan colour is commonly taken as a measure of viable cells.

In series [11] the target is T1, TPR/MET fusion protein (Mus musculus). Briefly: Inhibition of TPR-MET in mouse […] cells assessed as inhibition of cell proliferation at 10 uM after 72 hrs by SRB or MTT assay relative to control. Type of series: cell-based. The gist of the method:
as §4

A short description of series [12]: Volume of distribution at steady state in Sprague-Dawley rat at 10 mg/kg, iv administered as single dose. Type of series: ADME, organism-based. The note with it: in vivo, read-out: Vdss. An outline of the steps: as §2
Series [13] in a line: Half life in Sprague-Dawley rat at 10 mg/kg, iv administered as single dose. The format is ADME, organism-based. The note with it: in vivo. An outline of the steps:
as §3

Series [14] in a line: Clearance in Sprague-Dawley rat at 10 mg/kg, iv administered as single dose. Type of series: ADME, organism-based. The note with it: in vivo. The gist of the method: as §3
Series [15] deals with Hepatocyte growth factor receptor (Homo sapiens, UniProt P08581). Briefly: Inhibition of recombinant c-Met (unknown origin) using poly (Glu, Tyr) 4:1 as substrate incubated for 60 mins by ELISA. For orientation: ELISA stands for enzyme-linked immunosorbent assay.
Hepatocyte growth factor receptor, sequence (P08581 whole entry): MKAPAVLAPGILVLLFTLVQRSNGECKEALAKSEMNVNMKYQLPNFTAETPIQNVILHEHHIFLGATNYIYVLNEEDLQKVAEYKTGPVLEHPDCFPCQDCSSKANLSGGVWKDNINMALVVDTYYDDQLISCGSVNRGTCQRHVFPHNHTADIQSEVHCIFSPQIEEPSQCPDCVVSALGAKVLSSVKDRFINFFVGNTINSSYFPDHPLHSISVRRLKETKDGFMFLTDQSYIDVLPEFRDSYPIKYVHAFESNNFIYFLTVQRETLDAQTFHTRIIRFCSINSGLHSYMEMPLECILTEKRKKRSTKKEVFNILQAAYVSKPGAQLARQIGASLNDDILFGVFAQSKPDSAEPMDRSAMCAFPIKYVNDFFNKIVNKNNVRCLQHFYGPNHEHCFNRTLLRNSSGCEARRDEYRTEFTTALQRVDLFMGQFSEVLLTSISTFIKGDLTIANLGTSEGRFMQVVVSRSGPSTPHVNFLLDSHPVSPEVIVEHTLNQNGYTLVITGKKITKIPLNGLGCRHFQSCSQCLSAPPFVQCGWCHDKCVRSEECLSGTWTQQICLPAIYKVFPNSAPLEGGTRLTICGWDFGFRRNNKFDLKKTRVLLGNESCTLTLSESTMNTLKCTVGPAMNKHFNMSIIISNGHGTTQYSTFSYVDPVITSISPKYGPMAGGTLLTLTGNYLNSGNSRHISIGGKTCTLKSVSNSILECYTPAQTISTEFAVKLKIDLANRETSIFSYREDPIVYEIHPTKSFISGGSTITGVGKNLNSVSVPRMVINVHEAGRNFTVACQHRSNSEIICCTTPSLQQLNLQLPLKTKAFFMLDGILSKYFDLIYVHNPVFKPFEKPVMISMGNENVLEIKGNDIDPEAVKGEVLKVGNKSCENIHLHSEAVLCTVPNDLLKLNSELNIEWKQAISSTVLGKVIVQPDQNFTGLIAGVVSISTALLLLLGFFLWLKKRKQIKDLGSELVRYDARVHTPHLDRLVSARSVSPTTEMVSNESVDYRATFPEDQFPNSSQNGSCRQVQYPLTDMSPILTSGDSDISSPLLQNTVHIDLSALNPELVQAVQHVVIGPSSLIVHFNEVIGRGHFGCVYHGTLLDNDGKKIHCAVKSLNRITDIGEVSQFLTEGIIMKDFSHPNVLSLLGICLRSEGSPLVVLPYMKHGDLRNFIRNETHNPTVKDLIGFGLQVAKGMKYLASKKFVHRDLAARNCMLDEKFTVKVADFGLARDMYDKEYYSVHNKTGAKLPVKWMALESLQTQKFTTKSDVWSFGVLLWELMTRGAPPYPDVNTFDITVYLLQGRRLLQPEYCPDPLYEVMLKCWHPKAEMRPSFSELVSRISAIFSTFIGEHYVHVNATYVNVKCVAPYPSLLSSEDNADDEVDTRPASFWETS

`CCCn1cc(-c2cnc3nnc(C(F)(F)c4ccc5ncccc5c4)n3n2)cn1`: the inhibition in vivo at 25 mg/kg in series [1] came out at 96.6%. Besides, the Tmax in series [2] is 0.5 h. The peak level in [3] (Cmax) was 1610 ng/mL. In [4], this molecule registered an AUC(0-inf) of 3390 ng·h/mL. For the same molecule, the bioavailability in series [5] is 61.6%. Moreover, the Activity entry in the series with Mus musculus is “Toxic”. In series [6], this molecule had a half-life of 1.21 h. Moreover, the inhibition in vivo at 12.5 mg/kg in series [7] came to 75.9%. The molecule further gave a clearance in series [8] of 30.7 mL/min/kg. Moreover, in series [9], the Vd was determined as 3.2 L/kg.

Take `Clc1ccc(-c2cnc3nnc(Cc4ccc5ncccc5c4)n3n2)cc1`: the inhibition in series [10] was found to be 69.2%; in series [11], 80.6%.

Regarding `c1ccc(-c2cnc3nnc(Cc4ccc5ncccc5c4)n3n2)cc1`, the inhibition is 58.4% in series [10] and 80.9% in series [11].

`Oc1cccc(-c2cnc3nnc(Cc4ccc5ncccc5c4)n3n2)c1`: the inhibition was 36.1% in series [10] and 69.9% in [11].

On to `Brc1ccc(-c2cnc3nnc(Cc4c[nH]c5ccccc45)n3n2)cc1`, for which the figures for the inhibition in series [10] and in series [11] were 9.9% and 17.3%, respectively.

With `COc1cccc(-c2cnc3nnc(Cc4ccc5ncccc5c4)n3n2)c1`, the inhibition was determined as 69.8% in series [10] and 81% in series [11].

Take `Oc1cccc(-c2cnc3nnc(Cc4c[nH]c5ccccc45)n3n2)c1`: the values for the inhibition in series [10] and in series [11] were 8.2% and 10.2%, respectively.

In the case of `c1ccc(COc2ccc(-c3cnc4nnc(Cc5ccc6ncccc6c5)n4n3)cc2)cc1`, the results for the inhibition in series [10] and in [11] were 53.8% and 88%, respectively.

Regarding `FC(F)(c1ccc2ncccc2c1)c1nnc2ncc(-c3ccco3)nn12`, in [1], the inhibition in vivo at 25 mg/kg was 65.8%. The Tmax in [2] was determined as 0.42 h. The molecule also returned a Cmax in series [3] of 961 ng/mL. The AUC(0-inf) in [4] turned out to be 2040 ng·h/mL. The molecule also gave a bioavailability in series [5] of 48%. The same molecule had a half-life in [6] of 1.53 h. Also, the inhibition in vivo at 12.5 mg/kg in [7] worked out at 50.1%. For the same molecule, in series [8], the clearance is 39.5 mL/min/kg. The Vd in series [9] is 5.14 L/kg.

As to `CC(C)(C)OC(=O)N1CCC(n2cc(-c3cnc4nnc(Cc5ccc6ncccc6c5)n4n3)cn2)CC1`, the inhibition in series [10] came out at 68.9%; in series [11] it was 86.6%.

In the case of `c1cnc2ccc(Cc3nnc4ncc(-c5cnc6ccccc6c5)nn34)cc2c1`, the inhibition in series [10] is 63.1%; in series [11] it was 78%.

In the case of `CCn1cc(-c2cnc3nnc(Cc4ccc5ncccc5c4)n3n2)cn1`, the values for the inhibition in [10] and in series [11] were 85.5% and 97.1%, respectively.

As to `c1ccc(Cn2cc(-c3cnc4nnc(Cc5ccc6ncccc6c5)n4n3)cn2)cc1`, the values for the inhibition in [10] and in series [11] were 68.3% and 89.5%, respectively.

As to `Brc1ccc(-c2cnc3nnc(Cc4ccc5ncccc5c4)n3n2)cc1`, the inhibition in series [10] amounted to 75.8%; in [11], 83.6%.

For the molecule `Cn1cc(-c2cnc3nnc(C(F)(F)c4ccc5ncccc5c4)n3n2)cn1`, the Tmax in series [2] was found to be 2.5 h. The concentration in series [3] peaked (Cmax) at 209 ng/mL. The molecule also showed an AUC(0-inf) in [4] of 780 ng·h/mL. Also, in series [12], the Vd was 0.81 L/kg. Also, in series [5], the bioavailability was determined as 9.4%. In series [13], the half-life was 1.14 h. This molecule showed a clearance in series [14] of 22.3 mL/min/kg.

As for `c1cnc2ccc(Cc3nnc4ncc(-c5cnn(C6CCNCC6)c5)nn34)cc2c1`, the results for the inhibition in series [10] and in series [11] were 14.9% and 77%, respectively.

Consider `Clc1ccc(-c2cnc3nnc(Cc4ccc5ncccc5c4)n3n2)cc1Cl`, for which the figures for the inhibition in series [10] and in series [11] were 82.2% and 83.5%, respectively.

For the molecule `c1ccc(COc2ccc(-c3cnc4nnc(Cc5c[nH]c6ccccc56)n4n3)cc2)cc1`, the inhibition was 26.9% in series [10] and 58% in [11].

As to `Cn1cc(-c2cnc3nnc(Cc4ccc5ncccc5c4)n3n2)cn1`, the inhibition is 76.9% in [10] and 77.8% in [11].

In the case of `O=[N+]([O-])c1cccc(-c2cnc3nnc(Cc4ccc5ncccc5c4)n3n2)c1`, the inhibition in series [10] was determined as 76.6%; in [11], 88.3%.

Consider `Cn1cc(-c2ccc3nnc(C(F)(F)c4ccc5ncccc5c4)n3n2)cn1` [JNJ-38877605], for which the inhibition was 70.8% in series [10] and 72.2% in series [11]. The IC50 in series [15] came out at 0.95 nM.

Consider `CCCn1cc(-c2cnc3nnc(Cc4ccc5ncccc5c4)n3n2)cn1`, for which the figures for the inhibition in series [10] and in series [11] were 88.1% and 88.4%, respectively.

Take `c1csc(-c2cnc3nnc(Cc4ccc5ncccc5c4)n3n2)c1`: the inhibition stood at 85.9% in series [10] and 89.3% in series [11].

As a reminder, the Tmax is the time at which the peak concentration occurs. The term Cmax denotes the peak of the concentration-time curve. By AUC(0-inf) is commonly meant the area under the concentration-time curve extrapolated to infinity. A higher AUC(0-inf) goes with high exposure. As usually defined, the bioavailability is dose-corrected exposure relative to a reference, in per cent. A word on the half-life: it is the time needed for the level to fall by half in the phase considered. Low readings indicate rapid decline, high ones slow decline. The term clearance denotes the rate of elimination divided by the concentration. Lower therefore signals a low capacity for elimination. A word on the inhibition: it is the relative decrease from the control value, in per cent. For orientation: IC50 means the concentration needed to halve the response being measured.
